Results of several laboratories.
Lines come from different studies, so protocols differ.
Target: Rhodopsin kinase GRK1 (GRK1, Homo sapiens, UniProt Q15835)
Residues used in one study (Q15835 1-563): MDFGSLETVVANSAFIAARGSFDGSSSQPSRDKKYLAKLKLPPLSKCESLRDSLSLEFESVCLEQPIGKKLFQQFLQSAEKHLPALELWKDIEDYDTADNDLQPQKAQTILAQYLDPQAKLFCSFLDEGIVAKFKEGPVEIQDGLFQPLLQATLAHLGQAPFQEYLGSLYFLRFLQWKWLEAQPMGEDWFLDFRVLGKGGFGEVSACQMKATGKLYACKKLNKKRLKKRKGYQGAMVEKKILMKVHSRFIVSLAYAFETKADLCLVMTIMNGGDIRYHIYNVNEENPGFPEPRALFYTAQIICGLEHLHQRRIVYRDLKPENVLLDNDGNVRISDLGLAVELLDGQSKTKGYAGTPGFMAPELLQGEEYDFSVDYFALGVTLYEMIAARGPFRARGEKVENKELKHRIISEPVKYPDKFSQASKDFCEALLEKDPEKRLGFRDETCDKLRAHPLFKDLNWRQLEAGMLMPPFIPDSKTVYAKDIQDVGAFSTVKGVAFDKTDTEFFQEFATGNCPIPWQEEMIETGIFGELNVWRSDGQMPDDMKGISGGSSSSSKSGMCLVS

| SMILES | test | conditions | measurement | value |
| --- | --- | --- | --- | --- |
| O=C(N1CCS(=O)(=O)CC1)N1C[C@H](c2ccc(OC(F)(F)F)cc2)C[C@H](c2nc(C3CC3)no2)C1 | cell-free assay, competition with immobilised ligand | 1 µM | remaining binding | 92% |
| Cc1cnc(NC2CCOCC2)nc1-n1cnc(C(=O)NC(CN)c2cc(F)cc(Cl)c2)c1 (stereo not drawn) | enzyme activity, inhibitor, radiometric | 1 µM | remaining activity | 98% |
| Nc1ncnc2occ(-c3ccc(NC(=O)Nc4cc(C(F)(F)F)ccc4F)cc3)c12 | cell-free assay, inhibitor | 20 µM | remaining signal | 100% |
| Cn1c2c(Cl)c(Cl)ccc2c2cc[nH]c(=O)c21 | thermal stability, DSF | 10 µM | ΔTm | 1.5 °C |
| Cc1ccc(C(=O)Nc2ccc(CN3CCN(C)CC3)c(C(F)(F)F)c2)cc1C#Cc1cnc2cccnn12 | enzyme activity, inhibitor | 23.5 nM | remaining activity | 93% |
| COc1ccc2c(c1)O[C@H](c1ccc(OC)c(OC)c1)C[C@@H]2NC(=O)C1(c2ccc3c(c2)OC(F)(F)O3)CC1 | cell-free assay, competition with immobilised ligand | 1 µM | remaining binding | 97% |
| Cn1c2c(c3ccc(Cl)c(Cl)c31)C(C#N)C1(CCCCC1)NC2=O (racemic) | thermal stability, DSF | 10 µM | ΔTm | 0.1 °C |
| CNCc1ccccc1-c1csc([C@H](C)Nc2nc(C)nc3cc(OC)c(OC)cc23)c1 | cell-free assay, competition with immobilised ligand | 1 µM | remaining binding | 100% |
| COc1cc(Cl)c(C(=O)N[C@@H](CN[C@H]2CC[C@@H](N)CC2)Cc2ccc(C#N)cc2)cc1-c1ccc(CN[C@H](C)c2ccc(C)cc2)o1 | enzyme activity, inhibitor | 1 µM | remaining activity | 100% |
| Cn1c2c(c3ccc(Cl)c(Cl)c31)C(C#N)C1(CCN(C(=O)OC(C)(C)C)CC1)NC2=O (racemic) | thermal stability, DSF | 10 µM | ΔTm | 0 °C |
| CC(C)CC(=O)N1CCc2nc(-c3ccc(Br)cc3)nc(N(C)Cc3ccccc3)c2C1 | cell-free assay, competition with immobilised ligand | 0.1 µM | remaining binding | 100% |
| Cn1c2c(c3ccc(Cl)c(Cl)c31)C(C#N)C1(CCCC1)NC2=O (stereo not drawn) | thermal stability, DSF | 10 µM | ΔTm | 0 °C |
| O=C(Nc1cnn(-c2csc(C(=O)NC3COC3)c2)c1)Nc1ccccc1Cl | enzyme activity, inhibitor | 5 µM | remaining activity | 91.9% |
| N#CC1c2c([nH]c3c(Cl)c(Cl)ccc23)C(=O)NC12CCCCC2 (racemic) | thermal stability, DSF | 10 µM | ΔTm | 0.6 °C |
| C[C@H](c1ccc(F)cc1)N(Cc1cccc(C(=O)O)c1)C(=O)c1cnc2ccccc2c1 | cell-free assay, competition with immobilised ligand | 1 µM | remaining binding | 100% |
